Data set [1] can be described thus: Drug metabolism in human NCI-H2122 cells assessed as (R)-4-(amino(phenyl)methyl)-N-(6-hydroxybenzo[d]thiazol-2-yl)-benzamide formation at 100 nM by LC-MS/MS analysis. It is filed as ADME, cell-based. The note with it: nci-h2122, 0.1 µM. The essentials: (§1)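 H2122 and H1155 pLVX (empty vector) cells, 4000/well, adhered overnight. Then fresh medium with 100 nM prodrug, ±1 μM HET0016 (CYP4A/4F inhibitor), at 37 °C, 5% CO2. At varying times, cells and medium lysed and protein-precipitated with 2 volumes methanol/0.2% formic acid containing internal standard, then spun at 16,000g for 5 min. Parent and demethylated metabolite quantified by LC-MS/MS against standard curves in blank cell lysates.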

Data set [2] in a line: AUC in fat of CD-1 female mouse at 10 mg/kg, ip single dose by LC-MS/MS analysis. Particulars: CD-1, mouse.
Data set [3] is described as follows: Cmax in plasma of CD-1 female mouse at 10 mg/kg, ip single dose by LC-MS/MS analysis. Particulars: CD-1, mouse.
Data set [4] in a line: AUC in lung of CD-1 female mouse at 10 mg/kg, ip single dose by LC-MS/MS analysis. Particulars: CD-1, mouse.
Data set [5] can be described thus: Cmax in lung of CD-1 female mouse at 10 mg/kg, ip single dose by LC-MS/MS analysis. The note with it: CD-1, mouse.
A short description of data set [6]: Cmax in fat of CD-1 female mouse at 10 mg/kg, ip single dose by LC-MS/MS analysis. Particulars: CD-1, mouse.
A short description of data set [7]: AUC in plasma of CD-1 female mouse at 10 mg/kg, ip single dose by LC-MS/MS analysis. Particulars: CD-1, mouse.
Data set [8] can be described thus: Drug level in tumor of nod-SCID mouse xenografted with human NCI-H2122 cells at 20 mg/kg, ip single dose and measured after 7 hrs by LC-MS/MS analysis. The note with it: read-out: Drug uptake. In general terms: Xenograft models place foreign cells or tissue in a host animal.
Data set [9] concerns NCI-H2122. The experiment in a line: Antitumor activity against human NCI-H2122 cells xenografted in nod-SCID mouse fed fat-free diet at 10 mg/kg, ip BID for 3 weeks. Format: functional, organism-based. Summed up:
(§2)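 Female NOD-SCID mice, 6–8 weeks, on control diet (4.1% soybean-oil fat) or fat-free diet (0.1% fat). Three days later, 5 × 10⁶ H2122 cells injected subcutaneously into the left flank. At ~100 mm³, randomized to groups of six. Dosing 10 mg/kg BID, 20 mg/kg QD, or vehicle BID (10% DMSO, 10% Kolliphor EL, 80% 50 mM lactic acid pH 3.6) for three weeks. Caliper measurements twice weekly; volume = length × width² × π/6.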

Data set [10] is described as follows: Toxicity in normal chow diet fed nod-SCID mouse xenografted with NCI-H2122 cells assessed as effect on behavior at 20 mg/kg, ip QD for 3 weeks. Format: organism-based. The note with it: in vivo, 504 h.
The nature of data set [11]: Toxicity in fat-free diet fed nod-SCID mouse xenografted with NCI-H2122 cells assessed as effect on body weight at 20 mg/kg, ip QD for 3 weeks. Format: organism-based. Particulars: in vivo, 504 h.
Data set [12] in a line: Toxicity in fat-free diet fed nod-SCID mouse xenografted with NCI-H2122 cells assessed as body weight loss at 10 mg/kg, ip BID for 3 weeks (reference value: <5%). Format: organism-based. The note with it: in vivo, 504 h.
Data set [13] is described as follows: Drug level in tumor of fat-free diet fed nod-SCID mouse xenografted with NCI-H2122 cells at 20 mg/kg, ip QD for 3 weeks and measured 3 hrs after final dose by LC-MS/MS analysis. It is filed as ADME, organism-based, Neoplasm. The note with it: read-out: Drug uptake. The essentials:
(§3)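 Xenografted NOD-SCID mice on control or fat-free diet, dosed for three weeks, euthanized 3 h after the last dose. Plasma and tumor homogenate (3 volumes PBS) mixed with 2 volumes acetonitrile or methanol with 0.15% formic acid and internal standard, then centrifuged. Drug form quantified by LC-MS/MS against spiked blank-matrix standard curves.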

The nature of data set [14]: Toxicity in normal chow diet fed nod-SCID mouse xenografted with NCI-H2122 cells assessed as effect on appearance at 10 mg/kg, ip BID for 3 weeks. Particulars: in vivo, 504 h. Format: organism-based.
The nature of data set [15]: Toxicity in fat-free diet fed nod-SCID mouse xenografted with NCI-H2122 cells assessed as effect on behavior at 10 mg/kg, ip BID for 3 weeks. It is filed as organism-based. The note with it: in vivo, 504 h.
Data set [16] is described as follows: Toxicity in fat-free diet fed nod-SCID mouse xenografted with NCI-H2122 cells assessed as effect on appearance at 10 mg/kg, ip BID for 3 weeks. The note with it: in vivo, 504 h. Format: organism-based.
Data set [17] in a line: Half life in human NCI-H2122 cells at 100 nM by LC-MS/MS analysis. Format: ADME, cell-based. Summed up: as §1
Data set [18] in a line: Half life in human NCI-H2122 cells at 100 nM in presence of CYP4F inhibitor HET0016 by LC-MS/MS analysis. Particulars: with HET0016 (CYP4F inhibitor), concentration not stated. Format: ADME, cell-based. Summed up:
as §1

Data set [19] can be described thus: Toxicity in normal chow diet fed nod-SCID mouse xenografted with NCI-H2122 cells assessed as body weight loss at 20 mg/kg, ip QD for 3 weeks (reference value: <5%). It is filed as organism-based. The note with it: in vivo, 504 h.
Data set [20] can be described thus: Drug metabolism in human NCI-H2122 cells assessed as (R)-4-(amino(phenyl)methyl)-N-(6-hydroxybenzo[d]thiazol-2-yl)-benzamide formation at 100 nM by in presence of CYP4F inhibitor HET0016 LC-MS/MS analysis. Format: ADME, cell-based. Particulars: nci-h2122, 0.1 µM. Summed up: as §1
Data set [21] in a line: Toxicity in normal chow diet fed nod-SCID mouse xenografted with NCI-H2122 cells assessed as body weight loss at 10 mg/kg, ip BID for 3 weeks (reference value: <5%). Format: organism-based. The note with it: in vivo, 504 h.
A short description of data set [22]: Toxicity in normal chow diet fed nod-SCID mouse xenografted with NCI-H2122 cells assessed as effect on behavior at 10 mg/kg, ip BID for 3 weeks. Format: organism-based. Particulars: in vivo, 504 h.
In data set [23] the test system is NCI-H2122. The experiment in a line: Antitumor activity against human NCI-H2122 cells xenografted in nod-SCID mouse fed fat-free diet at 20 mg/kg, ip QD for 3 weeks. It is filed as functional, organism-based. The essentials: as §2
The nature of data set [24]: Drug level in plasma of fat-free diet fed nod-SCID mouse xenografted with NCI-H2122 cells at 20 mg/kg, ip QD for 3 weeks and measured 3 hrs after final dose by LC-MS/MS analysis. It is filed as ADME, organism-based. Summed up:
as §3

Data set [25] can be described thus: Toxicity in normal chow diet fed nod-SCID mouse xenografted with NCI-H2122 cells assessed as effect on body weight at 20 mg/kg, ip QD for 3 weeks. Format: organism-based. The note with it: in vivo, 504 h.
A short description of data set [26]: Toxicity in fat-free diet fed nod-SCID mouse xenografted with NCI-H2122 cells assessed as effect on behavior at 20 mg/kg, ip QD for 3 weeks. Format: organism-based. Particulars: in vivo, 504 h.
Data set [27] deals with NCI-H2122. Nature of the data set: Antitumor activity against human NCI-H2122 cells xenografted in nod-SCID mouse fed normal chow diet at 20 mg/kg, ip QD for 3 weeks. It is filed as functional, organism-based. Summed up:
as §2

Data set [28] is described as follows: Toxicity in normal chow diet fed nod-SCID mouse xenografted with NCI-H2122 cells assessed as effect on appearance at 20 mg/kg, ip QD for 3 weeks. Format: organism-based. The note with it: in vivo, 504 h.
Data set [29] concerns NCI-H2122. Nature of the data set: Antitumor activity against human NCI-H2122 cells xenografted in nod-SCID mouse fed normal chow diet at 10 mg/kg, ip BID for 3 weeks. Format: functional, organism-based. Summed up:
as §2

A short description of data set [30]: Toxicity in fat-free diet fed nod-SCID mouse xenografted with NCI-H2122 cells assessed as body weight loss at 20 mg/kg, ip QD for 3 weeks (reference value: <5%). Format: organism-based. Particulars: in vivo, 504 h.
Data set [31] is described as follows: Drug level in plasma of normal chow diet fed nod-SCID mouse xenografted with NCI-H2122 cells at 20 mg/kg, ip QD for 3 weeks and measured 3 hrs after final dose by LC-MS/MS analysis. It is filed as ADME, organism-based. The essentials: as §3
Data set [32] can be described thus: Drug metabolism in human NCI-H1155 cells assessed as (R)-4-(amino(phenyl)methyl)-N-(6-hydroxybenzo[d]thiazol-2-yl)-benzamide formation at 100 nM by LC-MS/MS analysis. It is filed as ADME, cell-based. Particulars: nci-h1155, 0.1 µM. The essentials:
as §1

Data set [33] in a line: Toxicity in fat-free diet fed nod-SCID mouse xenografted with NCI-H2122 cells assessed as effect on appearance at 20 mg/kg, ip QD for 3 weeks. It is filed as organism-based. Particulars: in vivo, 504 h.
Data set [34] in a line: Half life in human NCI-H1155 cells at 100 nM by LC-MS/MS analysis. It is filed as ADME, cell-based. The essentials: as §1
Data set [35] is described as follows: Toxicity in normal chow diet fed nod-SCID mouse xenografted with NCI-H2122 cells assessed as effect on body weight at 10 mg/kg, ip BID for 3 weeks. It is filed as organism-based. Particulars: in vivo, 504 h.
Data set [36] in a line: Drug level in tumor of normal chow diet fed nod-SCID mouse xenografted with NCI-H2122 cells at 20 mg/kg, ip QD for 3 weeks and measured 3 hrs after final dose by LC-MS/MS analysis. It is filed as ADME, organism-based, Neoplasm. Particulars: read-out: Drug uptake. The essentials: as §3
Data set [37] can be described thus: Toxicity in fat-free diet fed nod-SCID mouse xenografted with NCI-H2122 cells assessed as effect on body weight at 10 mg/kg, ip BID for 3 weeks. It is filed as organism-based. Particulars: in vivo, 504 h.

The results in this text go back to ChEMBL document CHEMBL4622978, “Tumor-Activated Benzothiazole Inhibitors of Stearoyl-CoA Desaturase” (J Med Chem, 2020).

Activity calls are given as the source filed them. Some results are limits rather than exact numbers.

Consider `N[C@H](c1ccccc1)c1ccc(C(=O)Nc2nc3ccccc3s2)cc1`, for which the Drug metabolism entry in data set [1] was “Metabolite_Detected”.
Take `COc1ccc2nc(NC(=O)c3ccc(C(N)c4ccccc4)cc3)sc2c1` (racemic): the AUC (as a rule, concentration integrated over time) at 504 h in data set [2] is 77 µM·h; in data set [4] it was 160 µM·h; in [7] it was 3 µM·h. Also, the figures for the Cmax in data set [3], in data set [5] and in data set [6] were 1.5 µM, 61 µM and 94 µM, respectively. For the same compound, the concentration at 7 h in data set [8] was 7 µM.
In the case of `COc1ccc2nc(NC(=O)c3ccc(C(=O)c4ccccc4)cc3)sc2c1`, the peak concentration (Cmax) – broadly, the highest concentration seen after dosing – in data set [3] came out at 0.3 µM; in data set [5], 0.9 µM; in data set [6], 90 µM. Also, the AUC at 504 h in data set [4] was determined as 2.6 µM·h; in data set [7] it was 0.6 µM·h.
As for `COc1ccc2nc(NC(=O)c3ccc(C(O)c4ccccn4)cc3)sc2c1` (racemic), the AUC at 504 h came to 70 µM·h in data set [2], 17 µM·h in [4] and 9.6 µM·h in data set [7]. The Cmax in data set [3] was found to be 11 µM; in data set [5], 26 µM; in [6] it was 120 µM.
For the compound `COc1ccc2nc(NC(=O)c3ccc([C@H](N)c4ccccc4)cc3)sc2c1`, the result with NCI-H2122 [9], with NCI-H2122 [23], in the data set with NCI-H2122 [27] and with NCI-H2122 [29] was Active. In addition, the Activity result in data set [10] is “Non-Toxic”; in data set [11] it was “Non-Toxic”; in data set [12] it was 17%; in data set [14] it was “Non-Toxic”; in data set [15] it was “Non-Toxic”; in data set [16], “Non-Toxic”. In addition, the Activity was 5% in data set [19]; 13% in data set [21]; “Non-Toxic” in [22]; “Non-Toxic” in [25]; “Non-Toxic” in data set [26]; “Non-Toxic” in data set [28]. Moreover, the Activity is 7% in data set [30], “Non-Toxic” in data set [33], “Non-Toxic” in [35] and “Non-Toxic” in data set [37]. Moreover, the peak level in data set [3] (Cmax) was 0.9 µM. Further, the concentration at 3 h in [13], in [24], in data set [31] and in [36] was more than 5 µM in each case. The half-life (commonly the time needed for the level to fall by half in the phase considered) at 0.1 µM in data set [17] is 19 h; in data set [18], more than 48 h; in data set [34], more than 48 h. In addition, the Drug metabolism entry in [20] is “Metabolite_Notdetected”; in [1], “Metabolite_Detected”; in data set [32], “Metabolite_Notdetected”. The same compound displayed an AUC at 504 h in data set [7] of 1.6 µM·h.
